Source: ChEMBL document CHEMBL4402576, “Discovery and Development of Small-Molecule Inhibitors of Glycogen Synthase” (J Med Chem, 2020)

Tests used:
[1] = molecular target: T1, Glycogen [starch] synthase, muscle (Homo sapiens) (UniProt P13807); test: Inhibition of C-terminal 6His-tagged wild type human GYS1 assessed as enzyme activity at 20 uM using UDPG as substrate in presence of 1 mM G-6-P by 14C-glucose incorporation assay relative to control; set-up: scale not given: the % may be the effect or the level left
T1 sequence (whole entry): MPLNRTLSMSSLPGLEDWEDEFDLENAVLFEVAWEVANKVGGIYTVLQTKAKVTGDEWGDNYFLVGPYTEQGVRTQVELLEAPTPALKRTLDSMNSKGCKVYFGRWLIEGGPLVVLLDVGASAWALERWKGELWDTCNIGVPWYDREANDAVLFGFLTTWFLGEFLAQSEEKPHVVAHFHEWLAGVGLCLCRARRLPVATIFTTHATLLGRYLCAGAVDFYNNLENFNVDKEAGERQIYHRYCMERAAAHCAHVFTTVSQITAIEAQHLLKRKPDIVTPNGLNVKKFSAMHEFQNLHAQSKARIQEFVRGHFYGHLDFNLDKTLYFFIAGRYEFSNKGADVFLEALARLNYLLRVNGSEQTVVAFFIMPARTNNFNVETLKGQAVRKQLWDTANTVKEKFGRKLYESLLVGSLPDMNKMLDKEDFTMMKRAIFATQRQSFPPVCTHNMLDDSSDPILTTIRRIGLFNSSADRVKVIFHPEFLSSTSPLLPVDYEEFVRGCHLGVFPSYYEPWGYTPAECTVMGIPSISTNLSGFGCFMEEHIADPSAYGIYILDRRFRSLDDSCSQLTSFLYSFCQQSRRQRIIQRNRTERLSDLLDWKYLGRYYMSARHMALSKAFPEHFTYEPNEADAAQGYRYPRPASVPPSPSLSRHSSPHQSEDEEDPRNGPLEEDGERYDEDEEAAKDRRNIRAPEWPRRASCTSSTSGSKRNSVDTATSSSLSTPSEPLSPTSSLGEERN

[2] = species: Homo sapiens; test: Inhibition of C-terminal 6His-tagged human GYS1 delta634S8,11N mutant assessed as enzyme activity at 20 uM using UDPG as substrate in presence of 0.4 mM G-6-P by 14C-glucose incorporation assay relative to control; set-up: scale not given: the % may be the effect or the level left
[3] = system: Saccharomyces cerevisiae; test: Inhibition of recombinant His-tagged yeast GYS2P expressed in Escherichia coli BL21(DE3) cells assessed as enzyme activity at 20 uM using UDPG as substrate in presence of G-6-P by 14C-glucose incorporation assay relative to control; set-up: scale not given: the % may be the effect or the level left
[4] = molecular target: T1, Glycogen [starch] synthase, muscle (Homo sapiens); test: Inhibition of C-terminal 6His-tagged wild type human GYS1 assessed as enzyme activity at 300 uM using UDPG as substrate in presence of 1 mM G-6-P by 14C-glucose incorporation assay relative to control; set-up: scale not given: the % may be the effect or the level left
[5] = system: Saccharomyces cerevisiae; test: Inhibition of recombinant His-tagged yeast GYS2P expressed in Escherichia coli BL21(DE3) cells assessed as enzyme activity at 300 uM using UDPG as substrate in presence of G-6-P by 14C-glucose incorporation assay relative to control; set-up: scale not given: the % may be the effect or the level left
[6] = species: Homo sapiens; test: Inhibition of C-terminal 6His-tagged human GYS1 delta634S8,11N mutant assessed as enzyme activity at 300 uM using UDPG as substrate in presence of 0.4 mM G-6-P by 14C-glucose incorporation assay relative to control; set-up: scale not given: the % may be the effect or the level left
[7] = molecular target: T1, Glycogen [starch] synthase, muscle (Homo sapiens); test: Inhibition of glycogen synthase in human HEK293 cell lysates overexpressing mouse PTG at 100 uM using 0.2 mM UDPG as substrate in presence of 1 mM G-6-P by 14C-glucose incorporation assay relative to control; type: subcellular; conditions: Lysate
Method in brief: (§1)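 Lysates came from HEK293 cells stably expressing PTG (5.5 mM glucose αMEM, 10% FBS, hygromycin) or from Rat-1 cells (25 mM glucose DMEM, 10% FBS), grown 3–4 days to confluency. Cells were lysed by freezing, scraping and sonication in Tris/EDTA/EGTA/NaF buffer with protease inhibitors and Triton. Assays used 0.15 mg/mL (HEK293-PTG) or 0.75 mg/mL (Rat-1) lysate in 50 mM Tris-HCl pH 7.8 with 6.7 mg/ml glycogen and 2% DMSO. Read-out was [14C]glucose incorporation relative to DMSO control, in triplicate.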

[8] = molecular target: T2, Glycogen [starch] synthase, muscle (Homo sapiens, UniProt P13807); test: Inhibition of C-terminal 6His-tagged wild type human GYS1 using UDPG as substrate in presence of 1 mM G-6-P by 14C-glucose incorporation assay
T2 sequence (P13807 whole entry): T1 sequence (whole entry)
Method in brief: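 Full-length wild-type hGYS1 with C-terminal 6×His tag in place of the intein-chitin binding domain, Ni-NTA purified. Glucose transfer from UDP-[14C]glucose into glycogen with 0.2 mM UDPG and 1 mM G6P. Controls contained 2% (v/v) DMSO. IC50 was fitted by four-parameter logistic. Values are mean ± SEM of at least three independent experiments in duplicate.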

[9] = molecular target: T3, Glycogen [starch] synthase, muscle (Rattus norvegicus) (UniProt A2RRU1); test: Inhibition of glycogen synthase in rat-1 fibroblast cell lysates at 100 uM using 0.2 mM UDPG as substrate in presence of 1 mM G-6-P by 14C-glucose incorporation assay relative to control; type: subcellular; conditions: Lysate; method in brief: as §1
T3 sequence (whole entry): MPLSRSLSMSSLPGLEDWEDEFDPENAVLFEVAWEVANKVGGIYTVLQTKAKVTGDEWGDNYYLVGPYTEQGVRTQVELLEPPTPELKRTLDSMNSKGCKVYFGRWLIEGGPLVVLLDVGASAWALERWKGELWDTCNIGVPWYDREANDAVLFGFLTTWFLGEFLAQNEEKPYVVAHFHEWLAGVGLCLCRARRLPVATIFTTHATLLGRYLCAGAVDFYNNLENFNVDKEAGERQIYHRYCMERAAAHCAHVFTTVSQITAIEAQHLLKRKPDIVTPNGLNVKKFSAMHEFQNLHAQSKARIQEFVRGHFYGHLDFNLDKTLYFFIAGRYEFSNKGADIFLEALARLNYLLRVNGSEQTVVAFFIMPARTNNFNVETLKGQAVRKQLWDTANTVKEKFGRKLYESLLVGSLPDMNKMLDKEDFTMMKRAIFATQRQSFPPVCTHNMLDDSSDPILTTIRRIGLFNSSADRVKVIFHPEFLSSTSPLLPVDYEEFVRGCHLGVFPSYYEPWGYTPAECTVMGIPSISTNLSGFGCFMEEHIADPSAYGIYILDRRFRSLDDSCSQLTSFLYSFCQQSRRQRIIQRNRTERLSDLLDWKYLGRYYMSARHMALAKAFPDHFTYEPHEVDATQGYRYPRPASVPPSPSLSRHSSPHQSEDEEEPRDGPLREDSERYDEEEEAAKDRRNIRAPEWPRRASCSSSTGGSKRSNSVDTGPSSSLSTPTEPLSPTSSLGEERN

Row | Compound | Activity [1] [%] | Activity [2] [%] | Activity [3] [%] | Activity [4] [%] | Activity [5] [%] | Activity [6] [%] | inhibition [7] [%] | IC50 [8] [µM] | inhibition [9] [%]
1 | Oc1ccc(-c2n[nH]cc2-c2ccccc2)c(O)c1O | 84.7 | 25.2 | > 95 | – | – | – | – | – | –
2 | COc1ccc(-c2ccc(CCC(=O)O)n2-c2ccc(O)cc2)cc1 | – | – | – | 84 | 34.5 | 50.6 | – | – | –
3 | O=[N+]([O-])c1ccc(-c2c(-c3ccc(O)c(O)c3O)n[nH]c2C(F)(F)F)cc1 | 1.43 | 10.5 | 18.8 | – | – | – | > 30 | 6.54 | > 30
4 | O=C(O)CCc1ccc(-c2ccccc2)n1-c1ccc(F)cc1 | – | – | – | 87.5 | 84.7 | 72.1 | – | – | –
5 | Cc1ccc(-c2ccccc2)n1-c1ccc(O)cc1 | – | – | – | > 95 | 79.7 | 84.3 | – | – | –
6 | Cc1[nH]nc(-c2ccc(O)c(O)c2O)c1-c1ccc(F)cc1 | 94 | 89 | > 95 | – | – | – | – | – | –
7 | Oc1ccc(-c2c(-c3ccccc3)ncn2CCc2c[nH]cn2)cc1 | – | – | – | 93.4 | 66.6 | 56.6 | – | – | –
8 | Oc1ccc(-c2c(-c3cc(F)c(O)cc3O)n[nH]c2C(F)(F)F)cc1 | 78.4 | 74.2 | 65.2 | – | – | – | – | 72.4 | –
9 | Oc1ccc(-c2c(-c3ccccc3)ncn2CCCn2ccnc2)cc1 | – | – | – | > 95 | 94.8 | > 95 | – | – | –
10 | Oc1ccc(-c2c[nH]nc2-c2ccc(O)c(O)c2O)cc1 | 22.6 | 23 | 6.21 | – | – | – | – | 9.82 | –
11 | Oc1ccc(-c2n[nH]c(C(F)(F)F)c2-c2ccc(OC(F)(F)F)cc2)c(O)c1O | 81.4 | 40.3 | 91.6 | – | – | – | – | – | –
12 | c1ccc(-c2ncn(CCc3c[nH]cn3)c2-c2ccncc2)cc1 | – | – | – | > 95 | 72.7 | 94.4 | – | – | –
13 | CN1CCCC1CCn1cnc(-c2ccccc2)c1-c1ccncc1 (centres undefined) | – | – | – | > 95 | > 95 | 93.3 | – | – | –
14 | Cc1[nH]nc(-c2ccc(O)c(O)c2O)c1-c1ccc(Cl)c(Cl)c1 | 84.7 | 81.7 | > 95 | – | – | – | – | – | –
15 | NC(=O)c1ccc(-n2c(CCC(=O)O)ccc2-c2ccccc2)cc1 | – | – | – | 78.7 | 49.3 | 40.6 | – | – | –
16 | Oc1ccc(-c2n[nH]c(C(F)(F)F)c2-c2ccccc2)c(O)c1O | 47.2 | 5.68 | 51.8 | – | – | – | – | 16.4 | –
17 | COC(=O)c1ccc(-c2c(-c3ccc(O)c(O)c3O)n[nH]c2C)cc1 | 80.1 | > 95 | 90.6 | – | – | – | – | – | –
18 | Oc1ccc(-c2n[nH]c(C(F)(F)F)c2-c2ccc(Cl)c(Cl)c2)c(O)c1O | 12.2 | 5.28 | 47.4 | – | – | – | – | 13.7 | –
19 | Oc1ccc(-c2n[nH]c(C(F)(F)F)c2-c2ccc(F)cc2)c(O)c1O | 47.8 | 11.7 | 45.7 | – | – | – | > 30 | 14.1 | > 30
20 | O=[N+]([O-])c1ccc(-c2c(-c3ccc(O)cc3O)n[nH]c2C(F)(F)F)cc1 | 89.2 | 92.7 | 82.3 | – | – | – | – | – | –
21 | N#Cc1ccc(-c2c(-c3ccc(O)c(O)c3O)n[nH]c2C(F)(F)F)cc1 | 42 | 8.14 | 51.2 | – | – | – | – | 10.1 | –
22 | Oc1ccc(-n2c(-c3ccccc3)ccc2-c2ccccc2)cc1 | – | – | – | > 95 | 86 | > 95 | – | – | –
23 | Cc1[nH]nc(-c2ccc(O)c(O)c2O)c1-c1ccc(Cl)cc1 | 91.8 | > 95 | > 95 | 4.34 | 3.52 | 6.47 | – | 52.9 | –
24 | Oc1ccc(-c2n[nH]c(C(F)(F)F)c2-c2ccc(Cl)cc2)c(O)c1 | > 95 | 87.9 | > 95 | – | – | – | – | – | –
25 | Oc1ccc(-c2n[nH]c(C(F)(F)F)c2-c2ccc(Cl)cc2)c(O)c1O | 47.5 | 11.8 | 51.5 | – | – | – | > 30 | 19.8 | > 30
26 | O=[N+]([O-])c1ccc(-c2c[nH]nc2-c2ccc(O)c(O)c2O)cc1 | 66.8 | 85 | 78.4 | – | – | – | – | 34 | –
27 | Oc1ccc(-c2n[nH]cc2-c2ccc(Cl)c(Cl)c2)c(O)c1O | 52.5 | – | – | – | – | – | – | 19.5 | –
